{"source": "ChEMBL document CHEMBL4342471", "about": "“Discovery of Thieno[2,3-d]pyrimidine-Based Hydroxamic Acid Derivatives as Bromodomain-Containing Protein 4/Histone Deacetylase Dual Inhibitors Induce Autophagic Cell Death in Colorectal Carcinoma Cells” (J Med Chem, 2020)", "key": {"[1]": {"assay": "Oral bioavailability in Sprague-Dawley rat at 30 mg/kg measured up to 1440 mins by UPLC-QTOF/MS analysis", "type": "ADME, organism-based", "conditions": "in vivo"}, "Histone deacetylase 8": {"molecular_target": "Histone deacetylase 8 (Homo sapiens, UniProt Q9BY41)", "sequence (Q9BY41 whole entry, the tested form may be a part)": "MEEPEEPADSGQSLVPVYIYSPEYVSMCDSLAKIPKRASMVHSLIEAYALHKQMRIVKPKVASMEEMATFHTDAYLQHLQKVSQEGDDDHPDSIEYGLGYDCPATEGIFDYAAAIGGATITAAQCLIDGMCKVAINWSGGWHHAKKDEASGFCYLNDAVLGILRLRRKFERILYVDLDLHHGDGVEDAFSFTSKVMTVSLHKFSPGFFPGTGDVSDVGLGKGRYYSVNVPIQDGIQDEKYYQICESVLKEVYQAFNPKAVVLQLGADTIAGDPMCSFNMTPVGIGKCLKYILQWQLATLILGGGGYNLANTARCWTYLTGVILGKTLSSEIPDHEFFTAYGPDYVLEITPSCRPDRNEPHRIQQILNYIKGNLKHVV", "assay": "Inhibition of HDAC8 (unknown origin) using biotinylated histone H3 KAc peptide (1 to 21 residues) as substrate by HTRF assay"}, "[2]": {"molecular_target": "Bromodomain testis-specific protein (Homo sapiens, UniProt Q58F21)", "assay": "Inhibition of human recombinant His-tagged BRDT BD1 domain expressed in Escherichia coli BL21(DE3)-R3-pRARE2 cells by AlphaScreen assay"}, "[3]": {"molecular_target": "T1, Bromodomain-containing protein 4 (Homo sapiens, UniProt O60885)", "assay": "Inhibition of GST-tagged BRD4 bromodomain (unknown origin) using biotinylated histone H4KAc peptide (1 to 21 residues) as substrate by HTRF assay"}, "[4]": {"molecular_target": "Bromodomain-containing protein 2 (Homo sapiens, UniProt P25440)", "sequence (P25440 whole entry, the tested form may be a part)": "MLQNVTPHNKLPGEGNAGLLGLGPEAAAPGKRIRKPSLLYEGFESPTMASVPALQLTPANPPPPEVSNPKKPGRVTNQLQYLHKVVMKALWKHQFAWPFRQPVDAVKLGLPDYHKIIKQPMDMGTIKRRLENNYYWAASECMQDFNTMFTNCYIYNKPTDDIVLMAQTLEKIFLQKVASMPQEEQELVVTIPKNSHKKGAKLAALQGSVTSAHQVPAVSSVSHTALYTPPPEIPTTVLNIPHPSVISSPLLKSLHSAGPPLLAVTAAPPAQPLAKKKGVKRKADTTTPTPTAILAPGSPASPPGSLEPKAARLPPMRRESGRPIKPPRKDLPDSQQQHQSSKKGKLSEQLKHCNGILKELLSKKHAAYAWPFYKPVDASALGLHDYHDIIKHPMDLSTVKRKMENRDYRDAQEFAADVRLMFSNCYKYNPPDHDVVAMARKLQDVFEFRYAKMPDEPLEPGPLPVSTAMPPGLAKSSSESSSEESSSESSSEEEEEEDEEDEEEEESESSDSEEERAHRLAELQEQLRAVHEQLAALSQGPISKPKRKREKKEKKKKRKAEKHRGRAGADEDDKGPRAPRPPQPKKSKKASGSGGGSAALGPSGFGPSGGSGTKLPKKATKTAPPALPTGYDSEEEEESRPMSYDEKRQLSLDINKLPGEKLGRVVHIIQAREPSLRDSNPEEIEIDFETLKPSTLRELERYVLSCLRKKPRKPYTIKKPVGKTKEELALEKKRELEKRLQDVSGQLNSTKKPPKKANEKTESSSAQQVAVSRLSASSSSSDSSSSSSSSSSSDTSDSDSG", "assay": "Inhibition of human recombinant His-tagged BRD2 BD1 domain expressed in Escherichia coli BL21(DE3)-R3-pRARE2 cells by AlphaScreen assay"}, "Histone deacetylase 7": {"molecular_target": "T2, Histone deacetylase 7 (Homo sapiens, UniProt Q8WUI4)", "T2 sequence (Q8WUI4 whole entry)": "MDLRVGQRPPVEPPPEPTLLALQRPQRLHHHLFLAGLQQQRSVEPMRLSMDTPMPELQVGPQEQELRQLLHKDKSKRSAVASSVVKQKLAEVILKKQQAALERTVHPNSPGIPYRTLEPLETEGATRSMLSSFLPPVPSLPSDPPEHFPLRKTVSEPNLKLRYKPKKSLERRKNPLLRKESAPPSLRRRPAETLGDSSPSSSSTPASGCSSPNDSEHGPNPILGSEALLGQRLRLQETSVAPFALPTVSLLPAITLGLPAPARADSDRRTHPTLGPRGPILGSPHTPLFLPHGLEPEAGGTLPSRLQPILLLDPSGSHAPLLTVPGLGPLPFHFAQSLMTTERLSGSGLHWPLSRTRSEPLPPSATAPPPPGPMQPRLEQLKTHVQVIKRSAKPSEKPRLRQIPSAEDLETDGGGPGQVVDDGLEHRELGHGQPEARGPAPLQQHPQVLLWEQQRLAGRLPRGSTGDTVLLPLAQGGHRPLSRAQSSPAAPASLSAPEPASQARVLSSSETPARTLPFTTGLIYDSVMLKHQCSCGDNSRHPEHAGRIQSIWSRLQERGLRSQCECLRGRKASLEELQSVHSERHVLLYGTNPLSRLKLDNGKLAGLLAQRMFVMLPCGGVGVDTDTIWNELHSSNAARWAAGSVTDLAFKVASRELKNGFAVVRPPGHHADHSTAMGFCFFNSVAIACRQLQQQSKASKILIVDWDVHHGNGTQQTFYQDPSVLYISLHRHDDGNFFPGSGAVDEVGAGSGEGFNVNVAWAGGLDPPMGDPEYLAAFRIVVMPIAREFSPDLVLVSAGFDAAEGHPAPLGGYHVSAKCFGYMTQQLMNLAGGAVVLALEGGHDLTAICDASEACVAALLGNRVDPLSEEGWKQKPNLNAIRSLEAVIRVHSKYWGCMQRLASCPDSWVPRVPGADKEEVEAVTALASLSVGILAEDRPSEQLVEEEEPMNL", "assay": "Inhibition of HDAC7 (unknown origin) using biotinylated histone H3 KAc peptide (1 to 21 residues) as substrate by HTRF assay"}, "[5]": {"assay": "AUC (0 to infinity) in Sprague-Dawley rat at 30 mg/kg, iv administered as bolus dose measured up to 1440 mins by UPLC-QTOF/MS analysis", "type": "ADME, organism-based", "parameters": "dose 30 mg/kg, route intravenous, time infinity", "conditions": "in vivo"}, "[6]": {"assay": "Toxicity in BALB/cAnNCrl mouse xenografted with human HCT116 cells assessed as effect on liver morphological changes at 15 to 30 mg/kg, po administered on day 1 to day 19 measured on day 19 by hematoxylin and eosin staining based assay", "type": "organism-based", "conditions": "in vivo", "procedure,_shortened": "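HCT-116 xenograft mice dosed orally at 15 or 30 mg/kg for 19 days, saline as vehicle control; body weights tracked, and main organs sectioned and H&E-stained at study end.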"}, "Homo sapiens [7]": {"species": "Homo sapiens", "assay": "Inhibition of BRD4/HDAC in human HCT116 cells assessed as increase in OSM mRNA level at 0.5 uM after 24 hrs by RT-PCR analysis", "type": "cell-based", "procedure,_shortened": "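HCT-116 cells incubated 24 h with test agent (0.5 µM, 2.0 µM or 10 µM depending on compound); IL6, OSM, LIF and CTF1 mRNA levels then quantified.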"}, "Homo sapiens [8]": {"species": "Homo sapiens", "assay": "Inhibition of BRD4/HDAC in human HCT116 cells assessed as increase in caspase 3 cleavage at 0.2 to 0.5 uM measured after 24 hrs by Western blot analysis", "type": "cell-based"}, "Homo sapiens [9]": {"species": "Homo sapiens", "assay": "Inhibition of BRD4/HDAC in human HCT116 cells assessed as inhibition of IL6-JAK-STAT3 signaling pathway by measuring decrease in STAT3 phosphorylation at 0.5 uM after 24 hrs by Western blot analysis", "type": "cell-based", "procedure,_shortened": "(§1)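 HCT-116 cells treated 24 h with 0.5 µM, 5.0 µM or 10 µM test agent depending on compound; OSMR, LIFR and downstream pathway proteins detected by western blot.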"}, "SW480": {"test_system": "SW480", "assay": "Cytotoxicity against human SW480 cells assessed as reduction in cell viability", "type": "functional, cell-based", "procedure,_shortened": "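Antiproliferative IC50 values were measured by MTT assay across a panel of colorectal carcinoma cell lines and normal colorectal epithelial cells.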"}, "[10]": {"molecular_target": "T1, Bromodomain-containing protein 4", "assay": "Inhibition of BRD4 in human HCT116 cells assessed as induction of autophagic vacuole formation in cytoplasm at 0.5 uM measured after 24 hrs by transmitted electron microscopy", "type": "cell-based", "procedure,_shortened": "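HCT-116 cells were incubated with 0.5 μM compound for 24 hours, fixed, and imaged by transmission electron microscopy for cytoplasmic autophagic vacuoles.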"}, "HCT-116": {"test_system": "HCT-116", "assay": "Induction of apoptosis in human HCT116 cells assessed as necrotic cells at 0.2 uM by Annexin-V FITC/propidium iodide staining-based flow cytometry (reference value: 0.304 %)", "type": "functional"}, "Homo sapiens [11]": {"species": "Homo sapiens", "assay": "Inhibition of BRD4/HDAC in human HCT116 cells assessed as inhibition of IL6-JAK-STAT3 signaling pathway by measuring decrease in LIFR expression at 0.5 uM after 24 hrs by Western blot analysis", "type": "cell-based", "procedure,_shortened": "as §1"}, "[12]": {"molecular_target": "T1, Bromodomain-containing protein 4", "assay": "Inhibition of BRD4 in human HCT116 cells assessed as induction of autophagy by measuring increase in cleavage of LC3-I to LC3-II measured after 24 hrs by Western blot analysis", "type": "cell-based"}, "Histone deacetylase 1": {"molecular_target": "Histone deacetylase 1 (Homo sapiens, UniProt Q13547)", "sequence (Q13547 whole entry, the tested form may be a part)": "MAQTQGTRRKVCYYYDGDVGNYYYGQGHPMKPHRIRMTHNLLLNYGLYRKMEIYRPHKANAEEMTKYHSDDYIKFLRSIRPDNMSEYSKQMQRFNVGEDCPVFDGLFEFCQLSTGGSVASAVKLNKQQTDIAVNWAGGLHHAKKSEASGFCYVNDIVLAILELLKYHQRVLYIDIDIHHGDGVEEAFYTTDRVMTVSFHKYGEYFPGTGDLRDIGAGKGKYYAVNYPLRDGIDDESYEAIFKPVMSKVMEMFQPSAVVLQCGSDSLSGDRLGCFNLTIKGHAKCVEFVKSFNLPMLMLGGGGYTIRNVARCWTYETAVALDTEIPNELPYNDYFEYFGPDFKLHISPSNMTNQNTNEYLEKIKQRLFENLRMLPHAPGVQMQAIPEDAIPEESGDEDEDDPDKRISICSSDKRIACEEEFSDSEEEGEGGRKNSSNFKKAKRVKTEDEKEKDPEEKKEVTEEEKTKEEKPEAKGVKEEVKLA", "assay": "Inhibition of HDAC1 (unknown origin) using biotinylated histone H3 KAc peptide (1 to 21 residues) as substrate by HTRF assay"}, "Mus musculus": {"test_system": "Mus musculus", "assay": "Increase in LIFR expression in tumor tissue of BALB/cAnNCrl mouse xenografted with human HCT116 cells at 15 to 30 mg/kg, po administered on day 1 to day 19 measured on day 19 by immunohistochemical analysis", "type": "functional, organism-based", "procedure,_shortened": "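HCT-116 xenograft mice were dosed orally at 15 or 30 mg/kg, or 30 mg/kg for reference agents, for 19 days, with vehicle or saline controls. Tumor sections were stained for Ki-67, c-Myc, Ac-H3, BRD4, LC3-II, LIFR and p-STAT3 by immunohistochemistry, and TUNEL staining was used as the apoptosis marker.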"}}, "note": "The source made the active and inactive calls. The calls are words filed in the database; no cut-off is given here."}
{"compound": "Cc1cc(-c2nc3sc4c(c3c(=O)[nH]2)CCN(C)C4)cc(C)c1OCCCCCC(=O)NO", "values": [{"measurement": "bioavailability", "setting": "[1]", "result": 40.5, "unit": "%"}, {"measurement": "IC50", "setting": "Histone deacetylase 8", "result": 167, "unit": "nM"}, {"measurement": "IC50", "setting": "[2]", "result": "> 20", "unit": "µM"}, {"measurement": "IC50", "setting": "[3]", "result": 710, "unit": "nM"}, {"measurement": "IC50", "setting": "[4]", "result": 16.4, "unit": "µM"}, {"measurement": "IC50", "setting": "Histone deacetylase 7", "result": "> 10", "unit": "µM"}, {"measurement": "AUC(0-inf)", "setting": "[5]", "result": 156, "unit": "µg·h/mL"}, {"measurement": "Activity", "setting": "[6]", "result": "Non-Toxic"}, {"measurement": "inhibition", "setting": "Homo sapiens [7]", "result": "Active"}, {"measurement": "inhibition", "setting": "Homo sapiens [8]", "result": "Active"}, {"measurement": "inhibition", "setting": "Homo sapiens [9]", "result": "Active"}, {"measurement": "Activity", "setting": "SW480", "result": "Active"}, {"measurement": "inhibition", "setting": "[10]", "result": "Active"}, {"measurement": "Activity", "setting": "HCT-116", "result": 7.01, "unit": "%"}, {"measurement": "inhibition", "setting": "Homo sapiens [11]", "result": "Active"}, {"measurement": "inhibition", "setting": "[12]", "result": "Dose-dependent effect"}, {"measurement": "IC50", "setting": "Histone deacetylase 1", "result": 46, "unit": "nM"}, {"measurement": "Activity", "setting": "Mus musculus", "result": "inactive"}]}
